Calls of active or inactive are those of the source. No cut-off for these calls is given here.
What was measured:
[1] = target: MAP kinase-activated protein kinase 2 (Homo sapiens) (UniProt P49137); assay: Inhibition of MK2 in Escherichia coli -stimulated human THP-1 cells assessed as reduction in p38alpha MAPK phosphorylation at 1 uM pretreated for 1 hr followed by Escherichia coli stimulation and measured up to 15 mins by western blot analysis; format: cell-based; conditions: time 1.15 hrs
THP-1 [2] = assay: Antiinflammatory activity against Escherichia coli induced human THP-1 cells assessed as reduction in proinflammatory phenotype at 1 uM for 1 hr followed by Escherichia coli stimulation and measured upto 24 hrs by MALDI-TOF MS analysis; format: functional, cell-based
In short: (§1)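 THP-1 cells pre-treated with compound for 1 h, then infected with live E. coli (MOI 2), spun 500g 5 min, left 15 or 30 min for uptake, then 100 μg/mL gentamicin for 1 h and 20 μg/mL gentamicin thereafter, up to 24 h. Pellets frozen on dry ice, thawed, washed in 100 mM Tris–HCl pH 7.5 at 4 °C, and read by MALDI-TOF MS as the normalized m/z 4964/4632 ratio.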

[3] = target: Mitogen-activated protein kinase 14 (Homo sapiens) (UniProt Q16539); assay: Binding affinity to P38alpha (unknown origin) measured at 0.05 to 333.33 nM after 600 secs by SPR analysis; conditions: dose 0.05-333.33 nM, time 600.0 sec
Mitogen-activated protein kinase 14 (Homo sapiens), sequence (Q16539 whole entry): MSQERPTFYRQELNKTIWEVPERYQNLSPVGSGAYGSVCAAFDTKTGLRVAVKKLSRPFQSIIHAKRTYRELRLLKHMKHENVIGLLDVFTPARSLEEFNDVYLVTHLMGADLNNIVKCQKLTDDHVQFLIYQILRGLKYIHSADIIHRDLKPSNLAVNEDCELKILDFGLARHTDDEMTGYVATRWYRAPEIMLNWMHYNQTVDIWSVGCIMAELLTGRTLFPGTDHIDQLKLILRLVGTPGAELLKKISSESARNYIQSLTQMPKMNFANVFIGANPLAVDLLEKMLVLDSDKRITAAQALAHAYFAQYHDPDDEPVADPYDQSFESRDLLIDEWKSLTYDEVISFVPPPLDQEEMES
In short: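 Biotinylated avidin-p38α was captured on a streptavidin chip from 50 μg/mL, reaching about 7719 RU. A 10-point series (0.05–333.33 nM) ran multicycle at 2 °C against a control surface: 90 s injection at 30 μL/min, then 600 s dissociation.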

THP-1 [4] = assay: Inhibition of human Escherichia coli stimulated monocyte activation in human THP-1 cells assessed as upregulation of MMP9 expression level at 5 uM pretreated for 1 hr and measured up to 24 hrs; format: functional, cell-based
In short: (§2)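 THP-1 cells pre-treated 1 h with 5 μM compound, then live E. coli up to 24 h. Label-free quantitative proteomics: S-Trap digestion (TCEP reduction, N-ethylmaleimide alkylation, trypsin 2 h at 47 °C), Orbitrap LC–MS/MS with a 180 min gradient. Changes called at FDR <0.05 and 1.5-fold.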

THP-1 [5] = assay: Inhibition of human Escherichia coli stimulated monocyte activation in human THP-1 cells assessed as suppression of CD49a expression level at 5 uM pretreated for 1 hr and measured up to 24 hrs by flow cytometric analysis; format: functional, cell-based
[6] = target: MAP kinase-activated protein kinase 2 (Homo sapiens) (UniProt P49137); assay: Inhibition of MK2 in Escherichia coli -stimulated human THP-1 cells assessed as reduction in p38alpha MAPK phosphorylation at 5 uM pretreated for 1 hr followed by Escherichia coli stimulation and measured up to 15 mins by western blot analysis; format: cell-based; conditions: time 1.15 hrs
THP-1 [7] = assay: Inhibition of human Escherichia coli stimulated monocyte activation in human THP-1 cells assessed as increase in ROCK1 expression level at 5 uM pretreated for 1 hr and measured up to 24 hrs; format: functional, cell-based; in short: as §2
OCI-AML2 [8] = assay: Antiinflammatory activity against Escherichia coli-stimulated human OCI-AML2 cells assessed reduction in IL-6 level measured at 24 hrs by ELISA analysis; format: functional, cell-based
In short: (§3)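 OCI-AML2 cells stimulated with live E. coli (MOI 2, gentamicin protection). TNF-α, IL-6 and IL-1β in culture supernatant measured by ELISA at 24 h post-treatment, 450 nm with 540 nm correction, four biological replicates.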

THP-1 [9] = assay: Inhibition of P38 MAPK pathway in Escherichia coli-stimulated human THP-1 cells assessed as reduction in IL-1beta expression at 5 uM pretreated for 1 hr followed by Escherichia coli stimulation and measured upto 24 hrs by ELISA analysis
In short: (§4)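 THP-1 cells pre-treated 1 h with 5 μM compound, then infected with live E. coli (MOI 2), followed by gentamicin killing of extracellular bacteria. TNF-α, IL-6 or IL-1β in supernatant measured by ELISA at 24 h, absorbance at 450 nm with 540 nm correction.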

THP-1 [10] = assay: Inhibition of P38 MAPK pathway in Escherichia coli-stimulated human THP-1 cells assessed as reduction in IL-6 expression at 5 uM pretreated for 1 hr followed by Escherichia coli stimulation and measured up to 24 hrs by ELISA analysis; in short: as §4
[11] = test system: Acute myeloid leukemic cell; assay: Antiinflammatory activity against LPS-stimulated patient derived primary AML cells assessed reduction in TNFalpha level measured at 24 hrs by ELISA analysis; format: functional, cell-based; conditions: Homo sapiens
In short: (§5)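 CD14+ monocytes from healthy-donor blood (Lymphoprep, then pan-monocyte isolation) or patient AML cells (cultured in IMDM with 20% FBS, IL-3 and SCF). Cells pre-treated 1 h with 5 μM or 1 μM compound, then 100 ng/mL LPS; TNF-α in supernatant measured by ELISA at 24 h. Four (monocytes) or two (AML) biological replicates, error shown as SD.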

THP-1 [12] = assay: Antiinflammatory activity against LPS-stimulated human THP-1 cells assessed as reduction in IL-6 level pretreated for 1 hr followed by LPS stimulation and measured upto 24 hrs by ELISA analysis; format: functional, cell-based
In short: (§6)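 THP-1 cells pre-treated with compound for 1 h (5 μM or 1 μM, depending on the compound), then stimulated with 100 ng/mL LPS. Culture supernatant was taken at 24 h, and TNF-α, IL-6 or IL-1β was measured by sandwich ELISA at 450 nm with 540 nm correction; four biological replicates.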

THP-1 [13] = assay: Antiinflammatory activity against LPS-stimulated human THP-1 cells assessed as reduction in TNFalpha level pretreated for 1 hr followed by LPS stimulation and measured upto 24 hrs by ELISA analysis; format: functional, cell-based; in short: as §6
THP-1 [14] = assay: Inhibition of human Escherichia coli stimulated monocyte activation in human THP-1 cells assessed as decrease in TLR2 expression level at 5 uM pretreated for 1 hr and measured up to 24 hrs; format: functional, cell-based; in short: as §2
THP-1 [15] = assay: Inhibition of human Escherichia coli stimulated monocyte activation in human THP-1 cells assessed as decrease in ICAM-1 expression level at 5 uM pretreated for 1 hr and measured up to 24 hrs; format: functional, cell-based
THP-1 [16] = assay: Antiinflammatory activity against Escherichia coli induced human THP-1 cells assessed as reduction in proinflammatory phenotype at 5 uM for 1 hr followed by Escherichia coli stimulation and measured upto 24 hrs by MALDI-TOF MS analysis; format: functional, cell-based; in short: as §1
THP-1 [17] = assay: Antiinflammatory activity against LPS-stimulated human THP-1 cells assessed as reduction in IL-1beta level pretreated for 1 hr followed by LPS stimulation and measured upto 24 hrs by ELISA analysis; format: functional, cell-based; in short: as §6
NCI-H929 = assay: Inhibition of MK2 in Escherichia coli-stimulated human NCI-H929 cells assessed as reduction in MK2 phosphorylation pretreated for 1 hr followed by Escherichia coli stimulation and measured up to 15 mins by western blot analysis; format: cell-based; conditions: time 1.15 hrs
THP-1 [18] = assay: Antiinflammatory activity against LPS-stimulated human THP-1 cells assessed as TNF-alpha secretion pretreated for 1 hr followed by LPS stimulation and measured upto 24 hrs by ELISA analysis; format: functional, cell-based; in short: as §6
[19] = target: Mitogen-activated protein kinase 14 (Homo sapiens) (UniProt Q16539); conditions: THP-1, dose 5.0 µM, time 1.15 hrs
THP-1 [20] = assay: Inhibition of human Escherichia coli stimulated monocyte activation in human THP-1 cells assessed as suppression of CD54 expression level at 5 uM pretreated for 1 hr and measured up to 24 hrs by flow cytometric analysis; format: functional, cell-based
Monocyte = assay: Antiinflammatory activity against LPS-stimulated human primary monocyte cells assessed reduction in TNFalpha level measured at 24 hrs by ELISA analysis; format: functional, cell-based; in short: as §5
THP-1 [21] = assay: Inhibition of cell adhesion in human Escherichia coli stimulated-THP-1 cells by crystal violet staining based assay; format: functional
In short: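 E. coli-stimulated THP-1 cells washed twice with PBS, fixed 15 min in 4% paraformaldehyde, stained 10 min with 5 mg/mL crystal violet, lysed 30 min in 2% SDS. Absorbance read at 550 nm; four biological replicates.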

THP-1 [22] = assay: Inhibition of human Escherichia coli stimulated monocyte activation in human THP-1 cells assessed as decrease in IL-1beta expression level at 5 uM pretreated for 1 hr and measured up to 24 hrs; format: functional, cell-based; in short: as §2
THP-1 [23] = assay: Inhibition of human Escherichia coli stimulated monocyte activation in human THP-1 cells assessed as increase in Filamin-B expression level at 5 uM pretreated for 1 hr and measured up to 24 hrs; format: functional, cell-based; in short: as §2
THP-1 [24] = assay: Inhibition of P38 MAPK pathway in Escherichia coli-stimulated human THP-1 cells assessed as reduction in TNFalpha expression at 5 uM pretreated for 1 hr followed by Escherichia coli stimulation and measured up to 24 hrs by ELISA analysis; in short: as §4
OCI-AML2 [25] = assay: Antiinflammatory activity against Escherichia coli-stimulated human OCI-AML2 cells assessed reduction in IL-1beta level measured at 24 hrs by ELISA analysis; format: functional, cell-based; in short: as §3
THP-1 [26] = assay: Inhibition of human Escherichia coli stimulated monocyte activation in human THP-1 cells assessed as […] of CD44 expression level at 5 uM pretreated for 1 hr and measured up to 24 hrs; format: functional, cell-based
THP-1 [27] = assay: Inhibition of human Escherichia coli stimulated monocyte activation in human THP-1 cells assessed as decrease in CD44 expression level at 5 uM pretreated for 1 hr and measured up to 24 hrs; format: functional, cell-based
OCI-AML2 [28] = assay: Antiinflammatory activity against Escherichia coli-stimulated human OCI-AML2 cells assessed reduction in TNFalpha level measured at 24 hrs by ELISA analysis; format: functional, cell-based; in short: as §3
THP-1 [29] = assay: Inhibition of human Escherichia coli stimulated monocyte activation in human THP-1 cells assessed as suppression of CD11c expression level at 5 uM pretreated for 1 hr and measured up to 24 hrs by flow cytometric analysis; format: functional, cell-based
THP-1 [30] = assay: Inhibition of human Escherichia coli stimulated monocyte activation in human THP-1 cells assessed as decrease in CD14 expression level at 5 uM pretreated for 1 hr and measured up to 24 hrs; format: functional, cell-based
THP-1 [31] = assay: Inhibition of human Escherichia coli stimulated monocyte activation in human THP-1 cells assessed as suppression of CD14 expression level at 5 uM pretreated for 1 hr and measured up to 24 hrs; format: functional, cell-based
[32] = target: Mitogen-activated protein kinase 14 (Homo sapiens) (UniProt Q16539); conditions: THP-1, dose 5.0 µM, time 1.15 hrs; remark: listed apart in the source
THP-1 [33] = assay: Antiinflammatory activity against LPS-stimulated human THP-1 cells assessed as disappearance inflammatory phenotype at 5 uM pretreated for 1 hr followed by LPS stimulation and measured upto 24 hrs by ELISA analysis; format: functional, cell-based
OCI-AML2 [34] = assay: Inhibition of MK2 in Escherichia coli-stimulated human OCI-AML2 cells assessed as reduction inMK2 phosphorylation pretreated for 1 hr followed by Escherichia coli stimulation and measured up to 15 mins by western blot analysis; format: cell-based; conditions: time 1.15 hrs
THP-1 [35] = assay: Inhibition of human Escherichia coli stimulated monocyte activation in human THP-1 cells assessed as decrease in MMP9 expression level at 5 uM pretreated for 1 hr and measured up to 24 hrs; format: functional, cell-based; in short: as §2

MAP kinase-activated protein kinase 2 (Homo sapiens), sequence (P49137 whole entry, looked up): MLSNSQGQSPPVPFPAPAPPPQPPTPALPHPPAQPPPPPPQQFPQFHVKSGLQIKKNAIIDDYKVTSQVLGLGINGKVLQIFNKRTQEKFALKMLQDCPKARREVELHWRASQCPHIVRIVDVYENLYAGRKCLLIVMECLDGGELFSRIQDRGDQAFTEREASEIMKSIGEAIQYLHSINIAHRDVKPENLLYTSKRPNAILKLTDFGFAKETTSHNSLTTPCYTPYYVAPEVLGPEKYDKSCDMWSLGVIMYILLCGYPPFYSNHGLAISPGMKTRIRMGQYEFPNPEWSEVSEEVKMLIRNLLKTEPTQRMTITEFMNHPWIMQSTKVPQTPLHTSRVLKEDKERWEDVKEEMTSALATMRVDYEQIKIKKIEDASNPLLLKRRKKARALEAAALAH

In the case of `Cc1c(F)cc(C(=O)NC2CC2)cc1-c1ccc(C(=O)NCC(C)(C)C)cn1`, the inhibition [1] is reported as “Active” and the Activity (THP-1 [2]) is reported as “Active”.
In the case of `Cc1ccc(C(=O)Nc2ccc(CN3CCN(C)CC3)c(C(F)(F)F)c2)cc1C#Cc1cnc2cccnn12`, the Activity [3] is reported as “Active”.
For `Cc1cn(-c2cc(NC(=O)c3ccc(C)c(Nc4nccc(-c5cccnc5)n4)c3)cc(C(F)(F)F)c2)cn1` [NILOTINIB], the inhibition (THP-1 [4]) was “Active”, the inhibition (THP-1 [5]) was “Active” and the inhibition [6] was “Active”. For the same molecule, the inhibition (THP-1 [7]) was “Active”, the Activity (OCI-AML2 [8]) was “Active” and the inhibition (THP-1 [9]) was “Active”. For the same molecule, the inhibition (THP-1 [10]) was “Active”, the Activity [11] was “Active” and the Activity (THP-1 [12]) was “Active”. For the same molecule, the Activity (THP-1 [13]) was “Active”, the inhibition (THP-1 [14]) was “Active” and the inhibition (THP-1 [15]) was “Active”. For the same molecule, the Activity (THP-1 [16]) was “Active”, the Activity (THP-1 [17]) was “Active” and the inhibition (NCI-H929) was “Active”. For the same molecule, the IC50 (THP-1 [18]) was 400 nM, the Tm [19] was 55.1 °C and the inhibition (THP-1 [20]) was “Active”. For the same molecule, the Activity [3] was “Active”, the Activity (Monocyte) was “Active” and the inhibition (THP-1 [21]) was “Active”. For the same molecule, the inhibition (THP-1 [22]) was “Active”, the inhibition (THP-1 [23]) was “Active” and the inhibition (THP-1 [24]) was “Active”. The Activity (OCI-AML2 [25]) was “Active”, the inhibition (THP-1 [26]) was “Active” and the inhibition (THP-1 [27]) was “Active”. The Activity (OCI-AML2 [28]) was “Active”, the inhibition (THP-1 [29]) was “Active” and the inhibition (THP-1 [30]) was “Active”. For the same molecule, the inhibition (THP-1 [31]) was “Active”, the Tm [32] was 60.7 °C and the Activity (THP-1 [33]) was “Active”. The inhibition (OCI-AML2 [34]) was “Active” and the inhibition (THP-1 [35]) was “Active”.

From ChEMBL document CHEMBL5113533 (J Med Chem, 2022)
